≈ marks a conversion by molar mass, not a printed value.
Legend:
CYP1A2 = target: T1, CYP1A2 (Homo sapiens, UniProt P05177); assay: Inhibition of CYP1A2 at 10 uM; format: ADME
T1 sequence (P05177 whole entry): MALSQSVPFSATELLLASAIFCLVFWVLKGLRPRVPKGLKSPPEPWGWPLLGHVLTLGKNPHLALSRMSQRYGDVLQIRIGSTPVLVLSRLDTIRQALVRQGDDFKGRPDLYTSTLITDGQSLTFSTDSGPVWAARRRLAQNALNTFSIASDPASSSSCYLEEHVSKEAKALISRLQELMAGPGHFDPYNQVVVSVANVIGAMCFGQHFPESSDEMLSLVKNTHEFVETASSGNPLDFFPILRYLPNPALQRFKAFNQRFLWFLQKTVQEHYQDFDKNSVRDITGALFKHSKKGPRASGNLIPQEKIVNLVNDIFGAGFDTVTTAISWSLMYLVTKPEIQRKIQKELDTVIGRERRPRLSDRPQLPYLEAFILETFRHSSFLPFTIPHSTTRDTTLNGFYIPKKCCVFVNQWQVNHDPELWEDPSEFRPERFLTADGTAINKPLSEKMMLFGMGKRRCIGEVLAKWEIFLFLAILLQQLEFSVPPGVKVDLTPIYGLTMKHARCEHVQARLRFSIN

CYP2C19 = CYP2C19 (Homo sapiens, UniProt P33261); assay: Inhibition of CYP2C19 at 10 uM; format: ADME
CYP2C19, sequence (P33261 whole entry): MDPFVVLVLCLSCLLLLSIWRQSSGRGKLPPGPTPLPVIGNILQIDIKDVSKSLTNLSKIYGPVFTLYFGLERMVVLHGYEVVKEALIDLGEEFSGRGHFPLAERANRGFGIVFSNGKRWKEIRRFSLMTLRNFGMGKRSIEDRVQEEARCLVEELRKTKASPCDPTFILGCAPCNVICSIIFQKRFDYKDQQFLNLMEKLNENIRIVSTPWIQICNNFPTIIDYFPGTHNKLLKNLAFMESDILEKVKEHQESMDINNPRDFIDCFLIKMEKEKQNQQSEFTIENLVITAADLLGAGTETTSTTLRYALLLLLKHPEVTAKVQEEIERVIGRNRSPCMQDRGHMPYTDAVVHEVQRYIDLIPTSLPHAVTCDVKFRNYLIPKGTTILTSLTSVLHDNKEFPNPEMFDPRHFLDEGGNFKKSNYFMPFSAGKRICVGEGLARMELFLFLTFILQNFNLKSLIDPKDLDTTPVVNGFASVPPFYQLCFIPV

CYP2C8 = target: T2, CYP2C8 (Homo sapiens, UniProt P10632); assay: Inhibition of CYP2C8 at 10 uM; format: ADME
T2 sequence (P10632 whole entry): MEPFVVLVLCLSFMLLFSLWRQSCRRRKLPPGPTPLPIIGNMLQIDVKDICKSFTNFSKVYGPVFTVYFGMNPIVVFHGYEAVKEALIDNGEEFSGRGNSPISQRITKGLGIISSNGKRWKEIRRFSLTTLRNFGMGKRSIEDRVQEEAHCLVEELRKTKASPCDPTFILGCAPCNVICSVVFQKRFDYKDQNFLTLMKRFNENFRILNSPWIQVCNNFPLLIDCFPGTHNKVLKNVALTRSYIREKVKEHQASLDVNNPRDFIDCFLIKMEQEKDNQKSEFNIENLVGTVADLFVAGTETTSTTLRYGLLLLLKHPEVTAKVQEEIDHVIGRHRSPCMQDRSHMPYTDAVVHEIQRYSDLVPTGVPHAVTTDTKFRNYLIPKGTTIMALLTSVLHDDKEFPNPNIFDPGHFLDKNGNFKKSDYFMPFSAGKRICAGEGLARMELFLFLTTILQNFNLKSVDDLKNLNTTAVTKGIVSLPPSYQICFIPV

CYP2C9 = CYP2C9 (Homo sapiens, UniProt P11712); assay: Inhibition of CYP2C9 at 10 uM; format: ADME
CYP2C9, sequence (P11712 whole entry): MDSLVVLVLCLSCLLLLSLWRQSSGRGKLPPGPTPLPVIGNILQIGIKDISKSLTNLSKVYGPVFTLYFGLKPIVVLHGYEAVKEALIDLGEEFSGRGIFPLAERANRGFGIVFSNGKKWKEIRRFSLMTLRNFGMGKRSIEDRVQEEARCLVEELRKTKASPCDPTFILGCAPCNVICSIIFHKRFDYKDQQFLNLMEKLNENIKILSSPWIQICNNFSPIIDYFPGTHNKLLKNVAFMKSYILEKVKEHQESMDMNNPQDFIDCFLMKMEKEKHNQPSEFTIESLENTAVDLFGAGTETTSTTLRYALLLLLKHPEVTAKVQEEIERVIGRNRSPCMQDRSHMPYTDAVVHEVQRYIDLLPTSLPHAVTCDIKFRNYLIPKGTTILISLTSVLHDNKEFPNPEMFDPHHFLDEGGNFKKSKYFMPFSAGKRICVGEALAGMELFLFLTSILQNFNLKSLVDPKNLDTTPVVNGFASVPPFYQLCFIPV

CYP2D6 = CYP2D6 (Homo sapiens, UniProt P10635); assay: Inhibition of CYP2D6 at 10 uM; format: ADME
CYP2D6, sequence (P10635 whole entry): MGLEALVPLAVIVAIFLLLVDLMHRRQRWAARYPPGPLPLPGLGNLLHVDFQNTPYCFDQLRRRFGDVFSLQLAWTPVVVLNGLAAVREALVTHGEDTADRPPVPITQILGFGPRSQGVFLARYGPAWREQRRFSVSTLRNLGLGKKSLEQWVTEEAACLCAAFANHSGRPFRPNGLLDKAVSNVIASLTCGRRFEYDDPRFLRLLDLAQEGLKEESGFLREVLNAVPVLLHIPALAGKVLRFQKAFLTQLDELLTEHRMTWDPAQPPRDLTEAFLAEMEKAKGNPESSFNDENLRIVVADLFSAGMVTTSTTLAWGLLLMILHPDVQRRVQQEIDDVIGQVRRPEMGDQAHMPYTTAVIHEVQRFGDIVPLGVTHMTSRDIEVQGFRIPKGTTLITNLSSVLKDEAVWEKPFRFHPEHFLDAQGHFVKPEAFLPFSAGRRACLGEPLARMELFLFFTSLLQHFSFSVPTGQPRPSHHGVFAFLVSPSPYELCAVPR

CYP2E1 = CYP2E1 (Homo sapiens, UniProt P05181); assay: Inhibition of CYP2E1 at 10 uM; format: ADME
CYP2E1, sequence (P05181 whole entry): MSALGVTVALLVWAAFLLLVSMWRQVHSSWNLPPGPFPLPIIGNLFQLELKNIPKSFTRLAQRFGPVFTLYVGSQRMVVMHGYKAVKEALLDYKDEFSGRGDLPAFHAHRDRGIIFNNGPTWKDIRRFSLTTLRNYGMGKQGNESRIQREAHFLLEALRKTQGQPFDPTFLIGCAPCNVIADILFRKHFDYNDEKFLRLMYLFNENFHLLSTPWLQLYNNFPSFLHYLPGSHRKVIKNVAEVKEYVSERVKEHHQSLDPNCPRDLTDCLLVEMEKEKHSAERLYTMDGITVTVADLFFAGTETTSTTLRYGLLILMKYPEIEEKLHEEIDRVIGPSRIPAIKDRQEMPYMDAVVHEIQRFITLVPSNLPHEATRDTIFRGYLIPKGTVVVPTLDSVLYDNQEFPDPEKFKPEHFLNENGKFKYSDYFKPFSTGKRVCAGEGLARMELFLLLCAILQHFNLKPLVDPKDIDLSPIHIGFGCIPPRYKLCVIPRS

CYP3A4 = CYP3A4 (Homo sapiens, UniProt P08684); assay: Inhibition of CYP3A4 at 10 uM; format: ADME
CYP3A4, sequence (P08684 whole entry): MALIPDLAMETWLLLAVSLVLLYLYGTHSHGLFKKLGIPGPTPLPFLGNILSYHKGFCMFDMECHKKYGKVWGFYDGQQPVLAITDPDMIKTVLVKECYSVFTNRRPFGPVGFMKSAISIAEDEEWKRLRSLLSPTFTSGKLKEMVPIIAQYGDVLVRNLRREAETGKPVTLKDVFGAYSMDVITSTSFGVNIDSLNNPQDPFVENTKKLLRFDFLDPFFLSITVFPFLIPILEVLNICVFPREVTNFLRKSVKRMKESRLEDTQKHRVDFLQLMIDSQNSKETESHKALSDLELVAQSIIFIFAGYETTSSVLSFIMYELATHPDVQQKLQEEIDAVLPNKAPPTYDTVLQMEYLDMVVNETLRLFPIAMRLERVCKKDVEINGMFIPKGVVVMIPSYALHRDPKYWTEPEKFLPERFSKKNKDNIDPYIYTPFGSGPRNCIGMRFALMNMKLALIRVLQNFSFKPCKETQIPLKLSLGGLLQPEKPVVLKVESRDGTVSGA

[1] = Solubility of the compound in water after 24 hrs by HPLC analysis; format: physicochemical
[2] = Solubility of the compound in EtOH after 24 hrs by HPLC analysis; format: physicochemical
[3] = Clearance in Sprague-Dawley rat at 2 mg/kg, iv; format: ADME, organism-based; parameters: dose 2 mg/kg, route intravenous; conditions: in vivo
Summary of the method: (§1)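 Male Sprague-Dawley rats (250–350 g, 8–10 weeks), three per group. Single 2 mg/kg iv bolus into the jugular vein in PEG400/DMSO (80:20, v/v), or 20 mg/kg orally in 1% carboxymethyl cellulose plus 0.5% Tween 80. Plasma was assayed by LC-MS/MS (MRM) and analysed noncompartmentally.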

[4] = Volume of distribution at steady state in Sprague-Dawley rat at 2 mg/kg, iv; format: ADME, organism-based; parameters: dose 2 mg/kg, route intravenous; conditions: in vivo, read-out: Vdss; summary of the method: as §1
[5] = Half life in Sprague-Dawley rat at 2 mg/kg, iv; format: ADME, organism-based; parameters: dose 2 mg/kg, route intravenous; conditions: in vivo; summary of the method: as §1
[6] = AUC (0 to infinity) in Sprague-Dawley rat at 2 mg/kg, iv; format: ADME, organism-based; parameters: dose 2 mg/kg, route intravenous, time infinity; conditions: plasma; summary of the method: as §1
[7] = Half life in Sprague-Dawley rat at 20 mg/kg, po; format: ADME, organism-based; parameters: dose 20 mg/kg, route oral; conditions: in vivo; summary of the method: as §1
[8] = AUC (0 to infinity) in Sprague-Dawley rat at 20 mg/kg, po; format: ADME, organism-based; parameters: time infinity, dose 20 mg/kg, route oral; conditions: plasma; summary of the method: as §1
[9] = Tmax in Sprague-Dawley rat at 20 mg/kg, po; format: ADME, organism-based; parameters: dose 20 mg/kg, route oral; conditions: in vivo; summary of the method: as §1
[10] = Cmax in Sprague-Dawley rat at 20 mg/kg, po; format: ADME, organism-based; parameters: dose 20 mg/kg, route oral; conditions: in vivo; summary of the method: as §1
[11] = Oral bioavailability in Sprague-Dawley rat at 20 mg/kg; format: ADME, organism-based; conditions: in vivo; summary of the method: as §1
A549 [12] = assay: Antitumor activity against human A549 cells xenografted in nude mouse assessed as time to end point at 200 mg/kg, po administered QD till end point; format: functional
Summary of the method: (§2)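 At about 65 mm³ they were randomized, seven per group, and dosed po daily at 10 mL/kg in 0.5% carboxymethyl cellulose until a 1000 mm³ end point. Volume was w²l/2. TTE came from linear regression of log volume; TGD = T − C and %TGD = (T − C)/C × 100.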

A549 [13] = assay: Antitumor activity against human A549 cells xenografted in nude mouse assessed as time to end point at 100 mg/kg, po administered QD till end point; format: functional
A549 [14] = assay: Antitumor activity against human A549 cells xenografted in nude mouse assessed as tumor growth delay at 200 mg/kg, po administered QD till end point; format: functional; summary of the method: as §2
A549 [15] = assay: Antitumor activity against human A549 cells xenografted in nude mouse assessed as tumor growth delay at 100 mg/kg, po administered QD till end point; format: functional
A549 [16] = assay: Antitumor activity against human A549 cells xenografted in po dosed nude mouse assessed as tumor growth delay administered QD till end point; format: functional, organism-based
A549 [17] = assay: Antitumor activity against human A549 cells xenografted in nude mouse assessed as tumor growth inhibition at 200 mg/kg, po administered QD till end point; format: functional; conditions: read-out: GI
A549 [18] = assay: Antitumor activity against human A549 cells xenografted in nude mouse assessed as tumor growth inhibition at 100 mg/kg, po administered QD till end point; format: functional; conditions: read-out: GI
Summary of the method: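 A549 sc xenografts in female nude mice, seven per group, dosed po daily in 0.5% carboxymethyl cellulose (10 mL/kg) to a 1000 mm³ end point. Tumor volume was w²l/2. TGI was expressed as % T/C of tumor volumes, treated versus control, and compared with control by P value at the indicated days.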

Mus musculus [19] = assay: Toxicity in nude mouse bearing human A549 cells assessed as body weight change at 200 mg/kg, po QD; format: organism-based; parameters: dose 200 mg/kg, route oral; conditions: in vivo
Summary of the method: (§3)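 Nude mice bearing sc A549 xenografts were dosed po daily in 0.5% carboxymethyl cellulose at 10 mL/kg, scaled to body weight.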

Mus musculus [20] = assay: Toxicity in nude mouse bearing human A549 cells assessed as body weight change at 100 mg/kg, po QD; format: organism-based; parameters: dose 100 mg/kg, route oral; conditions: in vivo; summary of the method: as §3
Mus musculus [21] = assay: Toxicity in nude mouse bearing human A549 cells assessed as adverse effects at 200 mg/kg, po QD; format: organism-based; parameters: dose 200 mg/kg, route oral; conditions: in vivo
Mus musculus [22] = assay: Toxicity in nude mouse bearing human A549 cells assessed as adverse effects at 100 mg/kg, po QD; format: organism-based; parameters: dose 100 mg/kg, route oral; conditions: in vivo
cells = format: functional, Hep 3B2; conditions: Homo sapiens, Hep3B, 48 h
MDA-MB-231 = assay: cells; format: functional; conditions: Homo sapiens, MDA-MB-231, 48 h
PC-3 = assay: cells; format: functional; conditions: Homo sapiens, PC-3, 48 h
A549 [23] = assay: Growth inhibition of human A549 cells after 48 hrs by SRB assay; format: functional; conditions: Homo sapiens, A549, 48 h
Summary of the method: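 A549 cells were grown in RPMI 1640 with 10% FBS and 2 mM glutamine at 37 °C in 5% CO₂, then seeded in medium with 5% FBS. A 24 h TCA-fixed plate gave T₀. Cells were exposed to compound or DMSO for 48 h, fixed with 10% TCA and stained with 0.4% SRB; bound dye was solubilized in 10 mM Tris and read at 515 nm. GI₅₀ was the concentration halving net protein increase. At least three independent experiments.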

Tubulin (Homo sapiens) [24] = target: T3, Tubulin (Homo sapiens) (UniProt P68371+Q9H4B7+P0DPH7+P68366+Q13509+Q71U36+P04350+Q3ZCM7+P07437+P68363+Q9BQE3+Q6PEY2+Q13885+Q9BVA1+Q9BUF5); assay: Inhibition of HDAC in human PC3 cells assessed as tubulin acetylation after 48 hrs by Western blot analysis; conditions: PC-3
Tubulin (Homo sapiens) [25] = target: T3, Tubulin (Homo sapiens); assay: Inhibition of HDAC in human A549 cells assessed as tubulin acetylation after 48 hrs by Western blot analysis

Which inhibition at 10 µM (CYP1A2) does the source give for O=C(/C=C/c1ccc2c(ccn2S(=O)(=O)c2ccccc2)c1)NO here?
The inhibition at 10 µM was 51%.

And the inhibition at 10 µM (CYP2C19)?
The inhibition at 10 µM was 78%.

What about the inhibition at 10 µM (CYP2C8) of the same compound?
Its inhibition at 10 µM is 78%.

What about the inhibition at 10 µM (CYP2C9) of the same compound?
Its inhibition at 10 µM is 22%.

And the inhibition at 10 µM (CYP2D6)?
Its inhibition at 10 µM is 31%.

And the inhibition at 10 µM (CYP2E1)?
The inhibition at 10 µM was 22%.

And the inhibition at 10 µM (CYP3A4)?
The inhibition at 10 µM was 65%.

And the solubility at 24 h [1]?
The solubility at 24 h was less than 1 µg/mL.

And the solubility at 24 h [2]?
The solubility at 24 h was 939 µg/mL (≈ 2740 µM).

And the clearance [3]?
Its clearance is 35.5 mL/min/kg.

And the Vd [4]?
Its Vd is 2.1 L/kg.

And the half-life [5]?
The half-life was 2.6 h.

What about the AUC(0-inf) [6] of the same compound?
Its AUC(0-inf) is 927 ng·h/mL.

And the half-life [7]?
The half-life was 5.5 h.

And the AUC(0-inf) [8]?
Its AUC(0-inf) is 916 ng·h/mL.

And the Tmax [9]?
Its Tmax is 1.7 h.

What about the Cmax [10] of the same compound?
Its Cmax is 217 ng/mL.

And the bioavailability [11]?
The bioavailability was 10%.

And the Time (A549 [12])?
The Time was 39.8 days.

What about the Time (A549 [13]) of the same compound?
The Time was 36.2 days.

What about the Activity (A549 [14]) of the same compound?
Its Activity is 47%.

What about the Activity (A549 [15]) of the same compound?
The Activity was 34%.

What about the Activity (A549 [16]) of the same compound?
The Activity was “Dose-dependent effect”.

And the inhibition in vivo at 200 mg/kg (A549 [17])?
The inhibition in vivo at 200 mg/kg was 32.1%.

What about the inhibition in vivo at 100 mg/kg (A549 [18]) of the same compound?
Its inhibition in vivo at 100 mg/kg is 15%.

And the Activity (Mus musculus [19])?
The Activity was “Non-toxic”.

What about the Activity (Mus musculus [20]) of the same compound?
Its Activity is “Non-toxic”.

What about the Activity (Mus musculus [21]) of the same compound?
The Activity was “Non-toxic”.

What about the Activity (Mus musculus [22]) of the same compound?
The Activity was “Non-toxic”.

And the GI50 (cells)?
Its GI50 is 410 nM.

And the GI50 (MDA-MB-231)?
Its GI50 is 480 nM.

And the GI50 (PC-3)?
Its GI50 is 620 nM.

What about the GI50 (A549 [23]) of the same compound?
Its GI50 is 1020 nM.

And the inhibition (Tubulin (Homo sapiens) [24])?
Its inhibition is “Dose-dependent effect”.

And the inhibition (Tubulin (Homo sapiens) [25])?
The inhibition was “Dose-dependent effect”.
